# Screening data (PubChem)
# The entries come from a sample that favours hits as a whole.
# ROMK primary = modulates human ROMK potassium channel activity; Tet-inducible ROMK, thallium flux fluorescence; actives lie on both sides; B-score at 10 µM; actives 2% (n = 130,000);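 active = signal ratio slope over the read window, or its plate-corrected B-score, at least 3 SD from the plate mean, either direction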;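 note: B-score of the F/F0 ratio slope over 7 to 12 s after thallium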
# Target sequence (P48048 whole entry, looked up): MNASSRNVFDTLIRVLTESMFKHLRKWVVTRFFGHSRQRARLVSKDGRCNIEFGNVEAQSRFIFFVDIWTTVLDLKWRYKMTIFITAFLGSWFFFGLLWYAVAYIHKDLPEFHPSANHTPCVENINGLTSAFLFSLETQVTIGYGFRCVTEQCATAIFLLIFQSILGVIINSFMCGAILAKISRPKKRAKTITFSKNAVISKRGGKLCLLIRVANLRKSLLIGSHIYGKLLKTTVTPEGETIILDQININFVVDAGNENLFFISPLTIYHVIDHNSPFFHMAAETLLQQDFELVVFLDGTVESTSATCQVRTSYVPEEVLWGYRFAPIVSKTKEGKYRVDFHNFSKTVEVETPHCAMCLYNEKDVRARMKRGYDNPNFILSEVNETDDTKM
# ABCB1 block = human ABCB1 inhibition, ABCG2 as counter-screen; inhibition, % at 6.6 µM; P08183; CCRF-Adr cells, JC-1 efflux, flow cytometry; actives 0.067% (n = 190,000); in the data active = inhibition above about 40%;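 note: higher value means more JC-1 retained so stronger ABCB1 efflux block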
# TRPN1 ag = zebrafish TRPN1 (NompC) channel agonism. activation, % at 3 µM. actives 0.18% (n = 220,000). AID 1424. HEK293 zebrafish TRPN1-YFP, Fluo-8 calcium fluorescence; 100% = response to 87 µM carbachol;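 active = activation above its plate's cutoff, the mean activation of test wells on that plate plus 3 SD, cut at about 19% in these data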
#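 System: zebrafish TRPN1-YFP in HEK293 cells / Dosing: 3 µM single point / Timing: dye loading 1 h at 37 °C, then 30 min room temperature / Signal: Fluo-8 calcium fluorescence, excitation 470-495 nm, emission 515-575 nm / Read-out basis: percent activation from peak over basal fluorescence ratio, control-normalized / Control set: high carbachol 87 µM, low DMSO alone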
# TRPML3 agonist = activates the human TRPML3 channel. AID 1448. HEK293 TRPML3-YFP, Fluo-8 calcium fluorescence; 100% = the carbachol control signal. actives 0.29% (n = 220,000). Q8TDD5. activation, % at 3 µM;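 active = activation above its plate's cutoff, the mean activation of the plate's test wells plus 3 SD, cut at about 12% in these data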
#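 Material: TRPML3-YFP stable HEK293 cells | Dosing: One concentration, 3 µM nominal, 0.3% DMSO | Timing: 125 s total fluorescence read per well | Technique: Fluo-8 calcium dye fluorescence, ex 470-495, em 515-575 nm | Measure: Percent activation from peak-to-basal fluorescence ratio, scaled between DMSO and carbachol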
# ABCG2 block = blocks JC-1 efflux by human ABCG2 transporter. IgMXP3 cells, flow cytometry. inhibition, % at 6.6 µM. actives 0.1% (n = 190,000). AID 1325;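 active = inhibition above 80%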
#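 Assay system – ABCG2 IgMXP3 and barcoded ABCB1 CCRF-Adr cell mix · Input – 3 million cells/mL in well · Reagent – JC-1 fluorescent substrate · Compound – single test compound dose, 6.6 µM final · Timing – 10 min exposure at 25 °C with rotation, no wash · Detection – flow cytometry of retained JC-1 fluorescence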
# Biofilm kill mix = mixture kills Candida albicans biofilm cells; C. albicans biofilm persisters + clotrimazole, fluorescence viability; primary screen in compound mixtures of four per well; inhibition, % at 7.6 µM; actives 0.02% (n = 120,000); AID 1242;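 active = inhibition above 30.3% in the primary screen of four-compound pools, then above 30% when the compound was retested; inconclusive = passed the primary limit but could not be retested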;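 note: compounds exposed to preformed 24 h biofilms for 48 h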
#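 Incubation: 24 h biofilm formation, then 48 h compound exposure, 37 °C | Material: C. albicans biofilms | Buffer or medium: RPMI/MOPS medium, pH 7.0 | Measured by: 2-h Alamar Blue fluorescence, 535/590 nm excitation/emission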
# ROMK hit retest = retested hit modulating human ROMK potassium channel; shares compounds with ROMK primary; ROMK thallium flux, fluorescence ratio; stronger effect = lower value; normalized thallium flux (F/F0 slope) at 10 µM; actives 54% (n = 3,000);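 active = Flux at 10 µM at least 3 SD below or above vehicle control mean in one or both replicates; inconclusive = no clear call, values can overlap the other calls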
# Numbers stand for hits; n = inactive; u = inconclusive; x = not tested or not shown.
SMILES,ROMK primary,ABCB1 block,TRPN1 ag,TRPML3 agonist,ABCG2 block,Biofilm kill mix,ROMK hit retest
Cc1ccc(Cn2c(=N)n(CC(O)COc3ccccc3)c3ccccc32)cc1 (centres undefined),-4.1,n,n,n,n,x,0.049
COc1cccc(OCCn2cccc2/C=C2/C(=N)N3OC(C)=CC3=NC2=O)c1,-3.25,n,n,n,n,n,n
CCc1c(C)nc2ncnn2c1N1CCC(C(=O)Nc2cccc(C(C)=O)c2)CC1,x,n,n,n,n,x,u
O=C(Nc1ccc2oc(-c3ccncc3)nc2c1)c1cccs1,x,n,n,n,n,x,n
O=C(Oc1coc(CSc2ncccn2)cc1=O)c1cccs1,n,n,n,n,n,n,x
Cc1ccc(C(C)C)c(OC/C(O)=C(\C#N)c2nc3ccccc3[nH]2)c1,x,x,n,n,x,n,x
CC(=C\c1ccco1)/C=C(\C#N)C(=O)NCCc1c[nH]c2ccccc12,x,n,n,n,n,n,x
COc1ccc(C2CC(c3ccc(F)cc3)n3nc(NC(=O)c4ccco4)nc3N2)cc1 (centres undefined),x,x,n,n,x,n,x
CC(NCc1ccc(S(N)(=O)=O)cc1)C(=O)Nc1cccc(Cl)c1 (centres undefined),x,x,n,n,x,n,x
COCCn1c(SCC(=O)N2CCCc3ccccc32)nc2ccccc2c1=O,-2.69,n,n,n,n,x,0.0634
O=[N+]([O-])c1ccc(/C=C/c2ccc3ccccc3n2)cc1,n,n,n,n,n,n,x
O=C(N/C(=C\c1ccco1)C(=O)N1CCOCC1)c1ccco1,x,n,n,n,n,n,x
Cc1ccc2oc(=O)n(CCOc3ccccc3)c2c1,-3.5,n,n,n,n,n,0.057
Cc1cc(Cl)n2c(nc3ccccc32)c1C#N,-5,n,n,n,n,n,0.036
COc1ccc(-c2cc(C(F)(F)F)nc(N)n2)cc1,x,n,n,n,n,n,x
Cc1cccc(-c2nc(CN3CCCC(C(=O)NC4CCCCCC4)C3)c(C)o2)c1 (centres undefined),-3.52,n,n,n,n,x,0.0624
CCN1CCCC1CNC(=O)c1ccc(N2CCOCC2)c(NS(=O)(=O)c2ccc(OC)cc2)c1 (centres undefined),n,n,n,n,n,n,x
COc1ccc(OC)c(/C=c2\sc3nc(-c4cccs4)nn3c2=O)c1,x,n,n,n,n,x,0.062
Cc1sc2nc(COC(=O)c3cccc(S(=O)(=O)N(C)c4ccccc4)c3)[nH]c(=O)c2c1C,n,n,n,n,n,n,x
Clc1nc(Cl)nc(NCCC2=CCCCC2)n1,n,n,n,n,n,n,x
Clc1cccc(CN2CCN(Cc3nc(CCc4ccccc4)no3)CC2)c1,n,n,n,n,n,n,x
CC(=O)c1ccc(N(C(=O)CS(=O)CC(=O)Nc2ccc(F)cc2)C(C(=O)NC2CCCCC2)c2cccs2)cc1 (centres undefined),-3.3,n,n,n,n,n,n
COc1ccc(S(=O)(=O)Nc2ccc(F)c(F)c2)cc1Cl,-3.2,n,n,n,n,x,0.059
COc1ccc(C(CCNCc2ccc(F)cc2)c2ccc(F)cc2)cc1 (centres undefined),n,n,n,n,n,n,x
COC(C[C@@H]1O[C@@H]1[C@H](O)COCc1ccccc1)OC,x,x,x,x,x,n,x
Cn1c(SCC2CCCO2)nnc1-c1ccc([N+](=O)[O-])cc1 (centres undefined),n,n,n,n,n,n,x
O=C(Nc1ccc(F)cc1)Nc1nnc(-c2ccncc2)s1,-2.1,n,n,n,n,x,n
CC(C)(C)C1=CC(=O)C(=O)C(C(C)(C)C)=C1,-2.3,n,n,n,n,n,0.058
O=C(Nc1ccc(S(=O)(=O)Nc2ncccn2)cc1)c1ccc(N2CCCC2=O)cc1,x,x,n,n,x,n,x
CC1CN(C(=O)c2cc3c(s2)CCC3)CC(C)O1 (centres undefined),x,n,n,n,n,x,n
